Laboratory results published in ChEMBL document CHEMBL3616444, “Design, synthesis and pharmacological evaluation of pyrimidobenzothiazole-3-carboxylate derivatives as selective L-type calcium channel blockers” (Bioorg Med Chem, 2015).

How the values were obtained:
Rattus norvegicus [1] = experiment: Gastrointestinal toxicity in Norwegian rat assessed as ulcerative index at 50 mg/kg, po after 17 hrs; type: organism-based; conditions: in vivo
Rattus norvegicus [2] = experiment: Antihypertensive activity in Norwegian albino rat model of DOCA-salt-induced hypertension assessed as inhibition of systolic blood pressure at 10 mg/kg, po after 7 hrs by non-invasive tail cuff method relative to control; type: functional
How it was run: (§1)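 DOCA-salt hypertensive rats; systolic pressure by tail cuff after 10 mg/kg, recorded hourly from 0 to 10 h; percent inhibition computed. Data as mean ± SEM, repeated-measures ANOVA.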

Rattus norvegicus [3] = experiment: Antihypertensive activity in Norwegian albino rat model of DOCA-salt-induced hypertension assessed as inhibition of systolic blood pressure at 10 mg/kg, po after 4 hrs by non-invasive tail cuff method relative to control; type: functional; how it was run: as §1
[4] = biological target: Myosin light chain kinase, smooth muscle (Homo sapiens, UniProt Q15746); experiment: Inhibition of MLCK (unknown origin) incubated for 15 mins using [gamma-32P]-ATP by scintillation counting method
How it was run: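 Active MLCK thawed on ice with kinase assay and dilution buffers and substrate; reaction with γ-32P-ATP incubated 15 min at 30 °C in a water bath, spotted on phosphocellulose P81 paper, washed three times ~10 min in 1% phosphoric acid. Radioactivity by scintillation counting, blank-corrected cpm converted to specific activity (nmol/min/mg); IC50 from log plots, at least five determinations per concentration.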

Rattus norvegicus [5] = experiment: Antihypertensive activity in Norwegian albino rat assessed as inhibition of systolic blood pressure at 10 mg/kg, po after 0.3 hrs by invasive carotid artery cannulation method relative to control; type: functional
[6] = Inhibition of porcine kidney ACE assessed as reduction in hippuryl-histidyl-leucine hydrolysis to hippuric acid release incubated for 30 mins high-throughput colorimetric method; set-up: species or system Sus scrofa
How it was run: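 Porcine kidney ACE in 1 M sodium borate buffer pH 8.2 with 0.3 M NaCl and 5 mM HHL substrate (stock); 37 °C for 30 min, stopped with 1 M HCl. Released hippuric acid complexed with pyridine and benzene sulfonyl chloride, cooled on ice, yellow colour read at 410 nm; IC50 from log plots, at least five determinations per concentration.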

Rattus norvegicus [7] = experiment: Antihypertensive activity in Norwegian albino rat assessed as inhibition of systolic blood pressure at 10 mg/kg, po after 0.15 hrs by invasive carotid artery cannulation method relative to control; type: functional
Rattus norvegicus [8] = experiment: Antihypertensive activity in Norwegian albino rat model of DOCA-salt-induced hypertension assessed as inhibition of systolic blood pressure at 10 mg/kg, po after 1 hr by non-invasive tail cuff method relative to control; type: functional; how it was run: as §1
Rattus norvegicus [9] = experiment: Antihypertensive activity in Norwegian albino rat model of DOCA-salt-induced hypertension assessed as inhibition of systolic blood pressure at 10 mg/kg, po after 2 hrs by non-invasive tail cuff method relative to control; type: functional; how it was run: as §1
Rattus norvegicus [10] = experiment: Antihypertensive activity in Norwegian albino rat assessed as inhibition of systolic blood pressure at 10 mg/kg, po after 3 hrs by invasive carotid artery cannulation method relative to control; type: functional
Rattus norvegicus [11] = experiment: Antihypertensive activity in Norwegian albino rat model of DOCA-salt-induced hypertension assessed as inhibition of systolic blood pressure at 10 mg/kg, po after 9 hrs by non-invasive tail cuff method relative to control; type: functional; how it was run: as §1
Rattus norvegicus [12] = experiment: Antihypertensive activity in Norwegian albino rat model of DOCA-salt-induced hypertension assessed as inhibition of systolic blood pressure at 10 mg/kg, po after 5 hrs by non-invasive tail cuff method relative to control; type: functional; how it was run: as §1
Rattus norvegicus [13] = experiment: Antihypertensive activity in Norwegian albino rat model of DOCA-salt-induced hypertension assessed as inhibition of systolic blood pressure at 10 mg/kg, po after 3 hrs by non-invasive tail cuff method relative to control; type: functional; how it was run: as §1
Rattus norvegicus [14] = experiment: Antihypertensive activity in Norwegian albino rat model of DOCA-salt-induced hypertension assessed as inhibition of systolic blood pressure at 10 mg/kg, po after 8 hrs by non-invasive tail cuff method relative to control; type: functional; how it was run: as §1
Rattus norvegicus [15] = experiment: Antihypertensive activity in Norwegian albino rat assessed as inhibition of systolic blood pressure at 10 mg/kg, po after 1 hr by invasive carotid artery cannulation method relative to control; type: functional
physchem = conditions: buffer, pH 7.4
Rattus norvegicus [16] = experiment: Antihypertensive activity in Norwegian albino rat assessed as inhibition of systolic blood pressure at 10 mg/kg, po after 2 hrs by invasive carotid artery cannulation method relative to control; type: functional
Rattus norvegicus [17] = experiment: Antihypertensive activity in Norwegian albino rat assessed as inhibition of systolic blood pressure at 10 mg/kg, po after 4 hrs by invasive carotid artery cannulation method relative to control; type: functional
Rattus norvegicus [18] = experiment: Antihypertensive activity in Norwegian albino rat model of DOCA-salt-induced hypertension assessed as inhibition of systolic blood pressure at 10 mg/kg, po after 6 hrs by non-invasive tail cuff method relative to control; type: functional; how it was run: as §1
Rattus norvegicus [19] = experiment: Antihypertensive activity in Norwegian albino rat model of DOCA-salt-induced hypertension assessed as inhibition of systolic blood pressure at 10 mg/kg, po after 10 hrs by non-invasive tail cuff method relative to control; type: functional; how it was run: as §1
[20] = AUC (0 to infinity) in Sprague-Dawley rat at 20 mg/kg, po by HPLC method; type: ADME, organism-based; set-up: dose 20 mg/kg, route oral, time infinity; conditions: in vivo
[21] = Retention time of the compound by HPLC method; type: physicochemical
How it was run: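 HPLC run with 20 µl injection, 1.0 ml/min flow, 25 °C, detection at 343 nm or 258 nm depending on compound.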

[22] = Cmax in Sprague-Dawley rat at 10 mg/kg, iv by HPLC method; type: ADME, organism-based; set-up: dose 10 mg/kg, route intravenous; conditions: in vivo
[23] = Elimination half life in Sprague-Dawley rat at 10 mg/kg, iv by HPLC method; type: ADME, organism-based; conditions: in vivo, read-out: beta t1/2 (converted)
[24] = Cmax in Sprague-Dawley rat at 20 mg/kg, po by HPLC method; type: ADME, organism-based; set-up: dose 20 mg/kg, route oral; conditions: in vivo
[25] = Retardation factor of the compound by HPTLC method; type: physicochemical
How it was run: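 Pre-coated silica gel 60 F254 plates (200 µm layer); 5 µl sample applied as 5 mm bands; toluene/acetonitrile (9:1) mobile phase, ascending development to 90 mm in a chamber pre-saturated 15 min.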

[26] = AUC (0 to infinity) in Sprague-Dawley rat at 10 mg/kg, iv by HPLC method; type: ADME, organism-based; set-up: dose 10 mg/kg, route intravenous, time infinity; conditions: in vivo
[27] = Oral bioavailability in Sprague-Dawley rat at 20 mg/kg by HPLC method; type: ADME, organism-based; conditions: in vivo
[28] = Elimination half life in Sprague-Dawley rat at 20 mg/kg, po by HPLC method; type: ADME, organism-based; conditions: in vivo, read-out: beta t1/2 (converted)
[29] = Tmax in Sprague-Dawley rat at 20 mg/kg, po by HPLC method; type: ADME, organism-based; conditions: in vivo
Rattus norvegicus [30] = experiment: Antihypertensive activity in Norwegian albino rat assessed as inhibition of diastolic blood pressure at 10 mg/kg, po after 1 hr by invasive carotid artery cannulation method relative to control
Rattus norvegicus [31] = experiment: Antihypertensive activity in Norwegian albino rat assessed as inhibition of diastolic blood pressure at 10 mg/kg, po after 2 hrs by invasive carotid artery cannulation method relative to control
Rattus norvegicus [32] = experiment: Antihypertensive activity in Norwegian albino rat assessed as inhibition of diastolic blood pressure at 10 mg/kg, po after 4 hrs by invasive carotid artery cannulation method relative to control
Rattus norvegicus [33] = experiment: Antihypertensive activity in Norwegian albino rat assessed as inhibition of diastolic blood pressure at 10 mg/kg, po after 0.3 hrs by invasive carotid artery cannulation method relative to control
Rattus norvegicus [34] = experiment: Antihypertensive activity in Norwegian albino rat assessed as inhibition of diastolic blood pressure at 10 mg/kg, po after 0.15 hrs by invasive carotid artery cannulation method relative to control
Rattus norvegicus [35] = experiment: Antihypertensive activity in Norwegian albino rat assessed as inhibition of diastolic blood pressure at 10 mg/kg, po after 3 hrs by invasive carotid artery cannulation method relative to control

Sequence of Myosin light chain kinase, smooth muscle (Q15746 whole entry): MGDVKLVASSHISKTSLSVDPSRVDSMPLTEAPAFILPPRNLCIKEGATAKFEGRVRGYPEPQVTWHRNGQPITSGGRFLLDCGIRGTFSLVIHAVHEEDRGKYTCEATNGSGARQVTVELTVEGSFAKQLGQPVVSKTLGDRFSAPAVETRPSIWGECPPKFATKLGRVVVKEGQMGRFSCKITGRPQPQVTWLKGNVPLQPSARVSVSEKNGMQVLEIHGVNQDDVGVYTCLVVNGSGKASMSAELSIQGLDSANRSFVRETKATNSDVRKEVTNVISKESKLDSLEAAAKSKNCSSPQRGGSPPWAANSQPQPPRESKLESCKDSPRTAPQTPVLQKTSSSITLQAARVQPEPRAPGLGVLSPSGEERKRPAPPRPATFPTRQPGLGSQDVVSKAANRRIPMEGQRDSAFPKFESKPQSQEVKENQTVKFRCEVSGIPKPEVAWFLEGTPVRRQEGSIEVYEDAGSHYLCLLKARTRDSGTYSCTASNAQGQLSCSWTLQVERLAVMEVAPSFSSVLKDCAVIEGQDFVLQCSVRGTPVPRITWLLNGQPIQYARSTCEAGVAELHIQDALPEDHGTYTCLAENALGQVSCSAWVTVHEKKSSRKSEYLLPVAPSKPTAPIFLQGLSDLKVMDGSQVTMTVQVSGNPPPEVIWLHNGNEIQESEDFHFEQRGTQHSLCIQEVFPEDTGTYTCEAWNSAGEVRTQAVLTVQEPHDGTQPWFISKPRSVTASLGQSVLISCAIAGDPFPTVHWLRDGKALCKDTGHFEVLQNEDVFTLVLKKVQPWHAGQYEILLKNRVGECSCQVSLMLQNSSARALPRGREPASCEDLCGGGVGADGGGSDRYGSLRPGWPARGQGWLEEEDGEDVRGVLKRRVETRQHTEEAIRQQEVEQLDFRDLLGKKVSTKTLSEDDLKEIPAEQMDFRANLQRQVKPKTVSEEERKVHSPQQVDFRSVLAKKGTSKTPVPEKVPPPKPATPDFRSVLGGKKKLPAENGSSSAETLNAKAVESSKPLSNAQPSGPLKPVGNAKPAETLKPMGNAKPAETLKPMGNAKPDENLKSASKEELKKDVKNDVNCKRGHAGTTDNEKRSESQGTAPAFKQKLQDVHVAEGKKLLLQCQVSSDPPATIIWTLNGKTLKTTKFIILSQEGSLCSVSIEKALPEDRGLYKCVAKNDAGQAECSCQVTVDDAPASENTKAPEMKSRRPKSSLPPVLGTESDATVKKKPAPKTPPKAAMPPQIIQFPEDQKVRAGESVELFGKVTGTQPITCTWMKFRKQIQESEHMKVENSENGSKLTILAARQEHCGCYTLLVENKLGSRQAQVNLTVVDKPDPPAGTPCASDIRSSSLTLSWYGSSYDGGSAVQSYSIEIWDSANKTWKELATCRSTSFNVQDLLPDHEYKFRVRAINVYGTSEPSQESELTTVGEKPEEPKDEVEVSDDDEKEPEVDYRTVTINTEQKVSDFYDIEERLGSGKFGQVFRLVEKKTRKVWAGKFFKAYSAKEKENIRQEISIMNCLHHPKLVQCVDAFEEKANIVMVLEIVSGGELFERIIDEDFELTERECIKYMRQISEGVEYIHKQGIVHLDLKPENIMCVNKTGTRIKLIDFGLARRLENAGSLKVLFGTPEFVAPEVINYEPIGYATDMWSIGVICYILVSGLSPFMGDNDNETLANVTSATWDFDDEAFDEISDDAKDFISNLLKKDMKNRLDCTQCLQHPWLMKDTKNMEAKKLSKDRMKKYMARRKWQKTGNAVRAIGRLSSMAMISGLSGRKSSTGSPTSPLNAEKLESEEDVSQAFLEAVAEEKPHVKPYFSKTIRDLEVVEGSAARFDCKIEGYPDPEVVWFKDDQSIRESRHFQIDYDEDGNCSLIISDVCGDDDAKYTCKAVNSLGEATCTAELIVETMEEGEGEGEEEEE

| IC50 ([4]; read-out: IC50) | IC50 ([4]; read-out: pIC50 (converted)) | IC50 [6] | logD (physchem) | SMILES | UI (Rattus norvegicus [1]) | inhibition in vivo at 10 mg/kg (Rattus norvegicus [2]) | inhibition in vivo at 10 mg/kg (Rattus norvegicus [3]) | inhibition in vivo at 10 mg/kg (Rattus norvegicus [5]) | inhibition in vivo at 10 mg/kg (Rattus norvegicus [7]) | inhibition in vivo at 10 mg/kg (Rattus norvegicus [8]) | inhibition in vivo at 10 mg/kg (Rattus norvegicus [9]) | inhibition in vivo at 10 mg/kg (Rattus norvegicus [10]) | inhibition in vivo at 10 mg/kg (Rattus norvegicus [11]) | inhibition in vivo at 10 mg/kg (Rattus norvegicus [12]) | inhibition in vivo at 10 mg/kg (Rattus norvegicus [13]) | inhibition in vivo at 10 mg/kg (Rattus norvegicus [14]) | inhibition in vivo at 10 mg/kg (Rattus norvegicus [15]) | inhibition in vivo at 10 mg/kg (Rattus norvegicus [16]) | inhibition in vivo at 10 mg/kg (Rattus norvegicus [18]) | inhibition in vivo at 10 mg/kg (Rattus norvegicus [19]) | further results |
| --- | --- | --- | --- | --- | --- | --- | --- | --- | --- | --- | --- | --- | --- | --- | --- | --- | --- | --- | --- | --- | --- |
| 2.14 µM | 46700 µM | > 100 µM | 4.64 | COC(=O)C1=C(C)N=C2Sc3ccccc3N2C1c1ccc(OC)cc1 (stereo not drawn) | 0.54 | 31.1% | 20% | 7.08% | 4.42% | 1.33% | 1.78% | 31% | 40% | 24.4% | 13.3% | 35.6% | 15.9% | 27% | 25.3% | 48.9% | inhibition in vivo at 10 mg/kg (Rattus norvegicus [17]): 42.5% |
| 2.04 µM | 49000 µM | > 100 µM | 4.49 | COC(=O)C1=C(C)N=C2Sc3ccccc3N2C1c1ccc([N+](=O)[O-])cc1 (stereo not drawn) | 0.2 | 40.3% | 24.8% | 4.42% | 2.21% | 0% | 4.87% | 31% | 46.9% | 27% | 13.7% | 42.5% | 15.9% | 24.8% | 38% | 46.9% | inhibition in vivo at 10 mg/kg (Rattus norvegicus [17]): 48.7% |
| 3.67 µM | 27200 µM | > 100 µM | 3.89 | COC(=O)C1=C(C)N=C2Sc3ccccc3N2C1c1ccc(O)c(OC)c1 (stereo not drawn) | 0.2 | 36.5% | 19.8% | 7.08% | 4.42% | 0.9% | 5.41% | 31% | 40.1% | 27.5% | 13.1% | 37.8% | 15.9% | 27% | 32.4% | 41% | inhibition in vivo at 10 mg/kg (Rattus norvegicus [17]): 42.5% |
| 2.1 µM | 47600 µM | > 100 µM | 4.57 | CCOC(=O)C1=C(C)N=C2Sc3ccccc3N2C1c1cccc([N+](=O)[O-])c1 (stereo not drawn) | 0.2 | 37.8% | 19.1% | 20% | 4% | 4.89% | 10.2% | 42.2% | 47.1% | 23.1% | 14.2% | 41.8% | 21.8% | 28.9% | 27.6% | 51.1% | AUC(0-inf) [20]: 840 ng·h/mL; Retention_time [21]: 3.045 min; Cmax [22]: 1630 ng/mL; half-life [23]: 2.5 h; Cmax [24]: 400 ng/mL; Rf [25]: 4.2; AUC(0-inf) [26]: 1480 ng·h/mL; inhibition in vivo at 10 mg/kg (Rattus norvegicus [17]): 52.4%; bioavailability [27]: 56.8%; half-life [28]: 5.4 h; Tmax [29]: 0.5 h |

| SMILES | IC50 ([4]; read-out: IC50) | IC50 ([4]; read-out: pIC50 (converted)) | IC50 [6] | logD (physchem) | UI (Rattus norvegicus [1]) | inhibition in vivo at 10 mg/kg (Rattus norvegicus [2]) | inhibition in vivo at 10 mg/kg (Rattus norvegicus [3]) | inhibition in vivo at 10 mg/kg (Rattus norvegicus [5]) | inhibition in vivo at 10 mg/kg (Rattus norvegicus [7]) | inhibition in vivo at 10 mg/kg (Rattus norvegicus [8]) | inhibition in vivo at 10 mg/kg (Rattus norvegicus [9]) | inhibition in vivo at 10 mg/kg (Rattus norvegicus [10]) | inhibition in vivo at 10 mg/kg (Rattus norvegicus [11]) | inhibition in vivo at 10 mg/kg (Rattus norvegicus [12]) | inhibition in vivo at 10 mg/kg (Rattus norvegicus [13]) | inhibition in vivo at 10 mg/kg (Rattus norvegicus [14]) | inhibition in vivo at 10 mg/kg (Rattus norvegicus [15]) | inhibition in vivo at 10 mg/kg (Rattus norvegicus [16]) | inhibition in vivo at 10 mg/kg (Rattus norvegicus [18]) | inhibition in vivo at 10 mg/kg (Rattus norvegicus [19]) | further results |
| --- | --- | --- | --- | --- | --- | --- | --- | --- | --- | --- | --- | --- | --- | --- | --- | --- | --- | --- | --- | --- | --- |
| COC(=O)C1=C(C)NC(C)=C(C(=O)OC)C1c1ccccc1[N+](=O)[O-] [NIFEDIPINE] | 2.02 µM |  | 2.34 µM |  | 0.54 | 41.8% | 19.1% |  |  | 4.89% | 10.7% |  | 52% | 23.1% | 14.2% | 47.6% |  |  | 32.9% | 54.2% | inhibition in vivo at 10 mg/kg (Rattus norvegicus [30]): 16%; inhibition in vivo at 10 mg/kg (Rattus norvegicus [31]): 26.7%; inhibition in vivo at 10 mg/kg (Rattus norvegicus [32]): 53.8%; inhibition in vivo at 10 mg/kg (Rattus norvegicus [33]): 13.8%; inhibition in vivo at 10 mg/kg (Rattus norvegicus [34]): 6.22%; inhibition in vivo at 10 mg/kg (Rattus norvegicus [35]): 37.3% |
